As usually defined, the pKa is the negative logarithm of the acid dissociation constant. A higher pKa goes with a weaker acid or stronger base.

Series [1] concerns Staphylococcus aureus. The series can be described thus: microbe, parasite or virus in culture. As to conditions: isolate d20A1.
The subject of series [2] is Staphylococcus aureus. Nature of the series: Antibacterial activity against Staphylococcus aureus NCTC 8325 after 16 to 20 hrs by broth microdilution method. The class given is functional. The essentials:
(§1)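 Broth microdilution in cation-adjusted Mueller Hinton broth. Compounds were serially diluted twofold in DMSO at 50-fold final strength (2% DMSO final). The inoculum was 1 × 10^4 cells per well. Plates were incubated at 37 °C for 16–20 h, and growth was read as absorbance at 600 nm.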
Background: In broth dilution the organism is exposed to a series of concentrations in liquid medium.

Series [3] relates to Staphylococcus aureus. Nature of the series: Antibacterial activity against Staphylococcus aureus NCTC 8325 carrying expression vector pG154 after 16 to 20 hrs by broth microdilution method in presence of anhydrous tetracycline. The series is classed as functional. The essentials: (§2)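 Broth microdilution in cation-adjusted MHB containing anhydrous tetracycline at 100 ng/ml final to induce the pG154 expression vector. Twofold DMSO compound dilutions were used (2% DMSO final) with 1 × 10^4 cells per well. Incubation was 37 °C for 16–20 h, and absorbance was read at 600 nm.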

For series [4], the system named is Staphylococcus aureus. Nature of the series: Antibacterial activity against Staphylococcus aureus NCTC 8325 harboring genetic deletion of mepRA gene and carrying expression vector pG154 after 16 to 20 hrs by broth microdilution method. The series is classed as functional. The essentials:
as §1

Series [5] deals with Staphylococcus aureus. Nature of the series: Antibacterial activity against Staphylococcus aureus NCTC 8325 harboring genetic deletion of mepRA gene after 16 to 20 hrs by broth microdilution method. The class given is functional. The essentials:
as §1

For series [6], the system named is Staphylococcus aureus. The series can be described thus: Antibacterial activity against Staphylococcus aureus NCTC 8325 carrying expression vector pG154 after 16 to 20 hrs by broth microdilution method. The series is classed as functional. Summed up:
as §1

For series [7], the system named is Staphylococcus aureus. Nature of the series: Antibacterial activity against Staphylococcus aureus NCTC 8325 harboring genetic deletion of mepRA gene and carrying expression vector pG154 with mepA gene after 16 to 20 hrs by broth microdilution method in presence of anhydrous tetracycline. The class given is functional. The essentials: as §2
Series [8] concerns Staphylococcus aureus. Nature of the series: Antibacterial activity against Staphylococcus aureus NCTC 8325 harboring genetic deletion of mepRA gene and carrying expression vector pG154 after 16 to 20 hrs by broth microdilution method in presence of anhydrous tetracycline. The class given is functional. The essentials:
as §2

The subject of series [9] is Staphylococcus aureus. The series can be described thus: Antibacterial activity against Staphylococcus aureus NCTC 8325 harboring genetic deletion of mepR gene after 16 to 20 hrs by broth microdilution method. The class given is functional. Summed up: as §1
Series [10] deals with Staphylococcus aureus. The series can be described thus: Antibacterial activity against Staphylococcus aureus NCTC 8325 carrying expression vector pG154 with mepA gene after 16 to 20 hrs by broth microdilution method. The series is classed as functional. Summed up: as §1
Series [11] deals with Staphylococcus aureus. The series can be described thus: Antibacterial activity against Staphylococcus aureus NCTC 8325 carrying expression vector pG154 with mepA gene after 16 to 20 hrs by broth microdilution method in presence of anhydrous tetracycline. The series is classed as functional. The essentials:
as §2

Series [12] has as its system Staphylococcus aureus. The series can be described thus: Antibacterial activity against Staphylococcus aureus NCTC 8325 after 16 to 20 hrs by broth microdilution method in presence of efflux pump inhibitor reserpine. The series is classed as functional. Summed up:
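Broth microdilution in cation-adjusted MHB with reserpine at 20 µg/ml final in the medium as efflux inhibitor. Twofold DMSO dilutions were made (2% DMSO final) with 1 × 10^4 cells per well. Incubation was 37 °C for 16–20 h, with growth read at 600 nm.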

In series [13] the test system is Staphylococcus aureus. Nature of the series: Antibacterial activity against Staphylococcus aureus NCTC 8325 harboring genetic deletion of mepRA gene and carrying expression vector pG154 with mepA gene after 16 to 20 hrs by broth microdilution method. The series is classed as functional. Summed up:
as §1

Series [14] is described as follows: Dissociation constant, pKa of the compound. The series is classed as physicochemical.
The nature of series [15]: Selectivity ratio of MIC for MBX-1090-resistant Staphylococcus aureus isolate d20A1 to MIC for Staphylococcus aureus NCTC 8325. The class given is functional. Summed up: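 Ratio of resistant-mutant MIC to NCTC 8325 MIC. Both MICs came from broth microdilution in cation-adjusted MHB with 2% DMSO final and 1 × 10^4 cells per well, incubated at 37 °C for 16–20 h and read at 600 nm.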

Converted amounts (≈) assume the structure as drawn. Numbered stars: 1 amine (or outer) side, 2 acyl side, 3 side chain; on linkers, the order of the positions; unused ones are H or OH. Bridge positions count the residues as written; N and C are the ends. Square brackets hold non-standard residues; d marks the D form. Peptide text beside a SMILES is read from it. I, II: the chains in the order shown. Actinocin(1to9) = Cc1c2oc3c(C)ccc(C(=O)[*:2])c3nc-2c(C(=O)[*:1])c(N)c1=O; NMeV = CN[C@H](C(=O)O)C(C)C; Sar = CNCC(=O)O

For the molecule `CC(=O)O[C@H]1C[C@@]2(C)[C@@H](C[C@@H](O)[C@H]3[C@@]4(C)CC[C@@H](O)[C@@H](C)[C@@H]4CC[C@@]32C)/C1=C(\CCC=C(C)C)C(=O)O` [FUSIDIC ACID], the MIC in series [1] and in [2] was 0.0625 µg/mL (≈ 0.121 µM) in each case.
Take `Cc1c2oc3c(C)ccc(C(=O)N[C@@H]4C(=O)N[C@H](C(C)C)C(=O)N5CCC[C@H]5C(=O)N(C)CC(=O)N(C)[C@@H](C(C)C)C(=O)O[C@@H]4C)c3nc-2c(C(=O)N[C@@H]2C(=O)N[C@H](C(C)C)C(=O)N3CCC[C@H]3C(=O)N(C)CC(=O)N(C)[C@@H](C(C)C)C(=O)O[C@@H]2C)c(N)c1=O` [DACTINOMYCIN] (I: T[dV]P[Sar][NMeV] / II: T[dV]P[Sar][NMeV]; ester I:1-I:C, II:1-II:C; linker I:N-II:N via Actinocin(1to9)): the MIC in series [1] and in [2] was 0.625 µg/mL (≈ 0.498 µM) in each case.
As for `c1cc2cc(-c3ccc4cc(-c5ccc6oc(C7=NCCN7)cc6c5)[nH]c4c3)[nH]c2cc1C1=NCCN1`, the MIC was 1 µg/mL in series [3]; 1 µg/mL (≈ 2.06 µM) in [4]; 1 µg/mL (≈ 2.06 µM) in series [5]; 1 µg/mL (≈ 2.06 µM) in [6]; 0.5 µg/mL in series [7]; 0.5 µg/mL in series [8]. Moreover, the MIC turned out to be 0.5 µg/mL (≈ 1.03 µM) in [9]; 1 µg/mL (≈ 2.06 µM) in series [1]; 1 µg/mL (≈ 2.06 µM) in [10]; 0.25 µg/mL in series [11]; 0.5 µg/mL (≈ 1.03 µM) in [2]; 0.25 µg/mL in [12]. Further, the MIC in series [13] came out at 0.5 µg/mL (≈ 1.03 µM).
Regarding `CO[C@H]1/C=C/O[C@@]2(C)Oc3c(C)c(O)c4c(O)c(c(/C=N/N5CCN(C)CC5)c(O)c4c3C2=O)NC(=O)/C(C)=C\C=C\[C@H](C)[C@H](O)[C@@H](C)[C@@H](O)[C@@H](C)[C@H](OC(C)=O)[C@@H]1C` [RIFAMPIN], the MIC in series [1] and in series [2] was 0.0122 µg/mL (≈ 0.0148 µM) in each case.
With `COc1cc(Cc2cnc(N)nc2N)cc(OC)c1OC` [TRIMETHOPRIM], the MIC in series [1] and in series [2] was 3.12 µg/mL (≈ 10.8 µM) in each case.
In the case of `CC[C@H]1OC(=O)[C@H](C)[C@@H](O[C@H]2C[C@@](C)(OC)[C@@H](O)[C@H](C)O2)[C@H](C)[C@@H](O[C@@H]2O[C@H](C)C[C@H](N(C)C)[C@H]2O)[C@](C)(O)C[C@@H](C)C(=O)[C@H](C)[C@@H](O)[C@]1(C)O` [ERYTHROMYCIN], the MIC in series [1] amounted to 0.5 µg/mL (≈ 0.681 µM); in series [2], 1 µg/mL (≈ 1.36 µM).
`N=C(N)c1ccc(-c2cc3ccc(C(=N)N)cc3[nH]2)cc1` [DAPI] registered a pKa in [14] of 11.6.
As to `O=C(O)c1cn(C2CC2)c2cc(N3CCNCC3)c(F)cc2c1=O` [CIPROFLOXACIN], the MIC in [1] worked out at 0.391 µg/mL (≈ 1.18 µM); in [2], 0.195 µg/mL (≈ 0.589 µM). For the same molecule, in [15], the Selectivity ratio turned out to be 2.
Take `CCN1CCN(c2cc3c(cc2F)c(=O)c(C(=O)O)cn3C2CC2)CC1` [ENROFLOXACIN]: the MIC in series [1] and in [2] was 0.125 µg/mL (≈ 0.348 µM) in each case.
On to `CCn1cc(C(=O)O)c(=O)c2ccc(C)nc21` [NALIDIXIC ACID], for which the MIC in series [1] worked out at 50 µg/mL (≈ 215 µM); in series [2], 100 µg/mL (≈ 431 µM).
In the same order, the values of `CO[C@@H]1[C@@H](OC(N)=O)[C@@H](O)[C@H](Oc2ccc3c(O)c(NC(=O)c4ccc(O)c(CC=C(C)C)c4)c(=O)oc3c2C)OC1(C)C` [NOVOBIOCIN] are 0.125 µg/mL (≈ 0.204 µM) and 0.125 µg/mL (≈ 0.204 µM).

The record behind these values is ChEMBL document CHEMBL1157072 (Bioorg Med Chem, 2010).
